Test results from ChEMBL document CHEMBL1287738, “Synthesis and biological evaluation of retinoid-chalcones as inhibitors of colon cancer cell growth” (Bioorg Med Chem Lett, 2010).

Test system: HT-29
Assay: Growth inhibition of human HT-29 cell
Format: functional, cell-based
Procedure, shortened: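 Human colon carcinoma HT-29 cells (Apc-null, wild-type β-catenin) incubated with varying concentrations of each compound for 3 days at 37°C; growth inhibition measured.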

N#Cc1ccc(/C=C/C(=O)c2ccccc2)cc1
IC50: 3.7 µM
